Calls of active or inactive are those of the source.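 How the source made its calls: active means current rise at least 3 SD above the untreated control mean in each of two repeat wells; inactive means the rest.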
Biological target: Potassium voltage-gated channel subfamily KQT member 1 (Homo sapiens) (UniProt P51787)
Experiment: KCNQ1 activators by electrophysiology – IonWorks patch clamp, KCNQ1-CHO cells, orthogonal assay for KCNQ1 potentiator project, confirmation (AID 493184)
Conditions: automated patch clamp current, at 10 µM
How it was run: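 Assay system – CHO cells carrying KCNQ1 · Medium – pH 7.4 external bath · Probe or stimulus – depolarizing pulse to +40 mV from -90 mV · Compound dosing – one dose, 10 µM final · Measured by – automated perforated-patch electrophysiology · Measure – % potentiation of steady-state current relative to pre-compound · Repeats – two replicates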

Potassium voltage-gated channel subfamily KQT member 1 (Homo sapiens), sequence (P51787 whole entry, looked up): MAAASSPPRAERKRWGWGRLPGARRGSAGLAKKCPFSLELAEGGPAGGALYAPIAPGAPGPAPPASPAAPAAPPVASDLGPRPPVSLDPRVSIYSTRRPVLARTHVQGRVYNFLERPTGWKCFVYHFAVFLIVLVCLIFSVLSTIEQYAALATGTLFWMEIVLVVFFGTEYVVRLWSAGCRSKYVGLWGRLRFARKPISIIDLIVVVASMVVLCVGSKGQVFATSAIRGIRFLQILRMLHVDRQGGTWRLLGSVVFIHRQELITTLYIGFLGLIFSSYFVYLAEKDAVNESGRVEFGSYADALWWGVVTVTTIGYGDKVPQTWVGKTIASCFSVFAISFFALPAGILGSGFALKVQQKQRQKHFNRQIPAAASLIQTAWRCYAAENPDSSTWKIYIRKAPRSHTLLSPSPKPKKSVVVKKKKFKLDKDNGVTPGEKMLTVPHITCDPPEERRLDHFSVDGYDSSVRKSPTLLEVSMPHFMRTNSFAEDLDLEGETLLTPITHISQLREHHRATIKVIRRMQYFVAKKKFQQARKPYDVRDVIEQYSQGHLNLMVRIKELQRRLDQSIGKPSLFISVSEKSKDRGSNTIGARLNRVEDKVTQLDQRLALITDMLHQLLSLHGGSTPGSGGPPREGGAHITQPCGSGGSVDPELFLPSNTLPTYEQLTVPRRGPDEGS

outcome, inactive:
COc1ccc(/C=C2\SC(=O)NC2=S)cc1OC
Cc1ccc(-c2nc3ccccc3o2)cc1NC(=S)NC(=O)c1cc2ccccc2o1
O=C(CSc1nc2ccccc2s1)c1cc2ccccc2o1
O=C(c1ccc(S(=O)(=O)N2CCCC2)cc1)N1CCN(c2cccc(Cl)c2)CC1
O=C(CN1CCOCC1)N1CCN(c2nnc(-c3ccccc3)c3ccccc23)CC1
CCC(C)c1ccccc1NC(=S)NC(=O)c1ccco1 (centres undefined)
O=C(NC(=S)Nc1ccc(N2CCCCC2)cc1)c1cccs1
Cc1cnc(NC(=O)c2ccc(-c3nc4ccccc4s3)o2)s1
Cc1csc(NC(=S)NC(=O)c2ccccc2)n1
C=CCOc1ccc(/C=C2\SC(=S)N(NS(=O)(=O)c3ccc(C)cc3)C2=O)cc1
CSc1nc(C)cc(OCC(=O)N/N=C/c2ccccc2O)n1
CC1CCc2c(sc3[nH]c(=S)n(C)c(=O)c23)C1 (centres undefined)
COc1ccc(C(=O)O/N=C(\N)Cc2ccc(Cl)cc2)cc1OC
Cc1cc(Nc2cc(N3CCN(C)CC3)nc(Sc3ccc(NC(=O)C4CC4)cc3)n2)n[nH]1
CC(C)(C)c1ccc(Oc2ccc(N)cn2)cc1
COc1cc2c(cc1OC)CN(C(=O)CNC(=O)c1ccc(OC(F)F)cc1)CC2
Cc1cccc(CC2CC(=O)N(c3ccc(C)cc3Br)C2=O)c1 (centres undefined)
Cc1ccccc1NC(=O)C(=O)NNC(=O)COc1ccc2ccccc2c1
Cc1cc(C(=O)N/N=C/C=C/c2ccc3c(c2)OCO3)n[nH]1
Cc1ccc(-c2ccc(C3C(C#N)=C(N)Oc4n[nH]c(C)c43)o2)cc1 (centres undefined)
CC(=O)c1cccc(NC(=S)NC(=O)c2ccc(Cl)cc2)c1
COc1ccc2nc(/N=C/c3c(C)[nH]n(-c4ccc(C)cc4C)c3=O)sc2c1
COC(=O)c1ccc(C(=O)NC(=S)Nc2nc3c(s2)CCCC3)cc1
C=CCn1c(O)c(N=NC(=S)Nc2ccccc2C)c2cc(S(=O)(=O)N3CCOCC3)ccc21
O=C1/C(=C/c2cccc(F)c2)SC(=S)N1NS(=O)(=O)c1ccccc1
O=C1c2ccccc2NC(c2ccc(-c3cccc(Cl)c3)o2)N1O (centres undefined)
O=C(NC(=S)Nc1ccccc1Cl)c1cncc(Br)c1
Cc1c(/C=N\NC(=O)c2ccc(F)cc2)cnn1C
CCC1(c2ccccc2)NC(=O)N(CC(=O)Nc2ccccc2C(=O)N2CCCCC2)C1=O (centres undefined)
Fc1ccccc1Nc1nc(Cl)nc(Cl)n1
O=C(CN1CCCC1)Nc1ccc2c(c1)CCC2
CN(C(=O)c1ccco1)c1nnc(-c2ccc(F)cc2)s1
Cc1ccc(NC(=S)N2CCC(N(C)CC3CCCO3)CC2)cc1 (centres undefined)
Cc1cc(C)cc(-n2ccnc2SCC(=O)Nc2nccs2)c1
Cc1cc(C)cc(NC(=O)C(Sc2ncnc3ccccc23)c2ccccc2)c1 (centres undefined)
COC(=O)C1C(=O)c2c([nH]c(C(=O)OCCSC)c2C)CC1C (centres undefined)
CCn1nc(C)c(CNC(=O)C2CCC(=O)N(Cc3cccc(F)c3)C2)c1C (centres undefined)
Cc1noc(C)c1CSc1ncnc2sc3c(c12)CCCCC3
C=C(C)CNC(=O)c1ccc(OC2CCN(C(=O)COC)CC2)cc1
